From ChEMBL document CHEMBL5678801, “A benzothiophene inhibitor of mitogen-activated protein kinase-activated protein kinase 2 inhibits tumor necrosis factor alpha production and has oral anti-inflammatory efficacy in acute and chronic models of inflammation” (J Pharmacol Exp Ther, 2010)
pIC50: −log10 of the molar value.

Tests used:
[1] = AUC in chronic SCW-induced arthritis Lewis rat model plasma at ED80 concentration; format: ADME, cell-free
Method in brief: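 Female Lewis rats (125-140 g) received a single i.p. streptococcal cell wall injection. Animals showing the acute phase were pooled, 4-8 per group over three experiments. Dosing was oral gavage b.i.d., days 10-21, in methylcellulose-Tween-20 vehicle. Hind paw volume was read by displacement plethysmometer on day 21, as % inhibition of swelling. Plasma was sampled up to 11 h after the last dose, 3 rats per dose. ED values came from fitted curves.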

[2] = target: T1, MAP kinase-activated protein kinase 5 (Homo sapiens, UniProt Q8IW41); experiment: Inhibition of recombinant PRAK (unknown origin) expressed in Escherichia coli using KKKALSRQLSVAA as substrate incubated for 1 hr followed by substrate addition in presence of ATP
T1 sequence (Q8IW41 whole entry): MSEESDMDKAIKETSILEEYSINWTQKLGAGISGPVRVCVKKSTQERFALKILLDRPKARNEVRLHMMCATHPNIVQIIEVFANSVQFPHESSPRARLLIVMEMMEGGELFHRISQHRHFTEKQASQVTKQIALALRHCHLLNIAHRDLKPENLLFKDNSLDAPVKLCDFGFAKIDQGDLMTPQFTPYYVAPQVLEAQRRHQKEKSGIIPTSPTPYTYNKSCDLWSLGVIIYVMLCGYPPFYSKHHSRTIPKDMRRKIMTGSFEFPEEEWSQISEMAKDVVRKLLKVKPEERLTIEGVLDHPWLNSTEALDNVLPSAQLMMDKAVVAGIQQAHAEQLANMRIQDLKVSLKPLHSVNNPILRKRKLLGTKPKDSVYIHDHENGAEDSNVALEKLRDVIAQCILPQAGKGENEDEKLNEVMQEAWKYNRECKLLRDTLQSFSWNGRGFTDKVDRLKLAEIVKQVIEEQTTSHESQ
Method in brief: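 Recombinant kinase first activated with activated p38α (1:50 molar ratio) and 250 μM ATP for 1 hr at 30°C. Activity measured by 33P-labelled product peptide, separated by ion exchange. MgATP fixed at the Km(app) determined for each enzyme. IC50 values from duplicate experiments.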

[3] = Inhibition of recombinant RSK1/2/3/4 (unknown origin) using KKKALSRQLSVAA as substrate incubated for 1 hr followed by substrate addition in presence of ATP; set-up: species or system Homo sapiens
Method in brief: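 MAPKAP family kinases were activated by p38α (1:50 molar, 250 μM ATP, 1 h, 30°C). Assays ran in 20 mM HEPES pH 7.5, 10 mM MgCl2, 1 mM DTT, 0.01% BSA, 0.0005% Tween-20, at MgATP fixed at each enzyme's Km(app). The 33P-labelled product peptide was separated by ion exchange. Duplicate experiments. MSK1 (367-802) and MSK2 (351-772) were N-terminal 6xHis constructs from Sf9 cells.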

[4] = Inhibition of AMPK (unknown origin); set-up: species or system Homo sapiens
[5] = target: Cyclin-dependent kinase 5/CDK5 activator 1 (Homo sapiens, UniProt Q00535); experiment: Inhibition of CDK5/p35 (unknown origin); format: protein-complex assay
Cyclin-dependent kinase 5/CDK5 activator 1, sequence (Q00535 whole entry): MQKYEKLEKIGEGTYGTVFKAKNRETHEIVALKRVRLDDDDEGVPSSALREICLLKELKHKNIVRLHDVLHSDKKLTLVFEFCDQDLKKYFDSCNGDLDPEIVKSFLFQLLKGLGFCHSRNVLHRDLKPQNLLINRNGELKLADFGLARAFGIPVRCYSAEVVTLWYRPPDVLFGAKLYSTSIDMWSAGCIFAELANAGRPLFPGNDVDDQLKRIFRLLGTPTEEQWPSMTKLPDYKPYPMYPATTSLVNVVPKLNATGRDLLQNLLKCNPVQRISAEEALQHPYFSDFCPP
Cyclin-dependent kinase 5/CDK5 activator 1, sequence (Q15078 whole entry, further chain): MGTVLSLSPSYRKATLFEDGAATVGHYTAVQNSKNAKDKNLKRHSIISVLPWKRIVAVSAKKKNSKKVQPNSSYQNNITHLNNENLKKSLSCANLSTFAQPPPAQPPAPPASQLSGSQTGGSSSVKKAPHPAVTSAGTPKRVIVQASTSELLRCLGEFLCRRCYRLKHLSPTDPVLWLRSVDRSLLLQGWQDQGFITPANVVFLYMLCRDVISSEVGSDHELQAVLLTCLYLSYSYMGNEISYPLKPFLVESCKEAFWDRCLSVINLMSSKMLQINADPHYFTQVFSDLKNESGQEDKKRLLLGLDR
Method in brief: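 Kinase panel: 200 kinases were first screened at 1 μM inhibitor for percent inhibition. Those above 50% inhibition were then titrated for IC50. MgATP was fixed at the Km(app) determined for each enzyme.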

[6] = Inhibition of TNF-alpha production in LPS-induced human U-937 cells preincubated with compound for 1 hr followed by LPS induction and measured after 4 hrs by MSD analysis; format: functional, cell-based
Method in brief: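 U937 cells were pretreated with compound for 1 h (<1% DMSO final), then stimulated with LPS 100 ng/ml at 37°C. Media TNFα was read at 4 h by MSD electrochemiluminescence. Three separate experiments in duplicate, mean ±S.E.M. IC50 by 4-parameter nonlinear regression.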

[7] = Inhibition of MK2 activity in LPS induced human U937 cells preincubated with compound for 1 hr followed by LPS induction and measured after 30 mins by Western blot analysis; format: functional, cell-based; conditions: u-937
Method in brief: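 U937 cells were pretreated with compound for 1 h, then stimulated with LPS 100 ng/ml for 30 min at 37°C. Lysates were run on SDS-PAGE and Western blotted for p-Ser78-HSP27 and total HSP27, detected with fluorescent secondary antibodies and LiCor scanning. The phospho/total ratio was expressed against the LPS-only control. Single experiment repeated three times. 4-parameter fit.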

[8] = Inhibition of MK2 activity in LPS induced human Whole blood cell preincubated with compound for 1 hr followed by LPS induction and measured after 30 mins by Dissociation enhanced lanthanide fluoro-immuno assay; format: functional, cell-based
Method in brief: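 Whole blood was stimulated with LPS 100 ng/ml for 30 min. Phospho-Ser82 HSP27 and total HSP27 in lysates were read by DELFIA immunoassay.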

[9] = Antiinflammatory activity in human Whole blood cell assessed as inhibition of LPS induced IL-8 production preincubated for 1 hr followed by LPS stimulation and measured after 16 hrs by MSD analysis; format: functional, cell-based
Method in brief: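 Human whole blood was stimulated ex vivo with LPS 100 ng/ml. Plasma cytokines were read by MSD 4-plex: TNFα at 4 h; IL-1β, IL-6 and IL-8 at 16 h. Data are means ±S.E.M. of two independent experiments in duplicate, three donors. IC50 by 4-parameter nonlinear regression.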

[10] = Cytotoxicity against human PBMC cells assessed as reduction in cell viability at upto 20 uM; format: toxicity, cell-based
[11] = Clearance in Sprague-Dawley rat plasma at 1 mg/kg measured upto 24 hrs by LC-MS/MS analysis; format: ADME, organism-based
Method in brief: (§1)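 Male Sprague-Dawley rats (275-300 g), carotid-catheterized and acclimated overnight. Dosing was i.v. at 1 mpk (n=2) in 70% saline/20% PEG-400/10% ethanol, or oral at 3 mpk (n=3) as a suspension in 0.5% HPMC/Tween. Plasma drug was measured by LC-MS/MS. Cmax and Tmax were read from individual profiles. t½ came from the terminal log-linear slope and AUC by the linear trapezoidal rule. CL = dose/AUC0-∞, Vdss = CL×MRT, F = dose-normalized AUC po/iv.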

[12] = Volume of distribution at steady state in Sprague-Dawley rat measured upto 24 hrs by […] analysis; format: ADME; conditions: in vivo, read-out: Vdss; method in brief: as §1
[13] = Half life in Sprague-Dawley rat measured upto 24 hrs by […] analysis; format: ADME; conditions: in vivo; method in brief: as §1
[14] = AUC (0 to infinity) in Sprague-Dawley rat at 3 mg/kg, po measured upto 24 hrs by […] analysis; format: ADME, organism-based; conditions: in vivo; method in brief: as §1
[15] = Unbound plasma concentration in po dosed LPS-induced Lewis rat model at ED80 concentration measured after 5.5 hrs of initial dose by LC-MS/MS analysis; format: ADME, organism-based; conditions: in vivo
Method in brief: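 Male Lewis rats (225-250 g, 5 per group) were fasted 18 h, then dosed orally at 0.2-60 mg/kg as a suspension in 0.5% methylcellulose/0.025% Tween 20. LPS 1 mg/kg was given i.v. 4 h later. Blood was taken by cardiac puncture 90 min after LPS. Serum TNFα was read by ELISA and drug by LC-MS/MS, three independent experiments. 4-parameter fit. Unbound values were corrected with measured rat plasma protein binding.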

Structure (SMILES): Cc1ccc(-c2ccc3c(ccc4sc5c(c43)NC[C@@H](C)NC5=O)n2)cn1
- AUC [1]: 117 µM·h
- pIC50 [2]: 8.30
- pIC50 [3]: < 6.00
- pIC50 [4]: 6.93
- pIC50 [5]: 6.04
- pIC50 [6]: 6.80
- pIC50 [7]: 6.70
- pIC50 [8]: 5.80
- pIC50 [9]: < 4.70
- Activity [10]: Non-Toxic
- clearance [11]: 10.3 mL/min/kg
- Vd [12]: 1.5 L/kg
- half-life [13]: 9.1 h
- AUC(0-inf) [14]: 1.8 µM·h
- Cp(f) [15]: 340 nM
